Measured values gathered from unrelated publications.
Lines come from different studies, so protocols differ.
blaNDM-1: Metallo-beta-lactamase type 2 (blaNDM-1, Klebsiella pneumoniae, UniProt C7C422)
HTR2C: 5-hydroxytryptamine receptor 2C (HTR2C, Homo sapiens, UniProt P28335)
Tmem97: Sigma intracellular receptor 2 (Tmem97, Rattus norvegicus, UniProt Q5U3Y7)
HTR2B: 5-hydroxytryptamine receptor 2B (HTR2B, Homo sapiens, UniProt P41595)

SMILES | target | assay | setting | quantity | value
COc1ccc2cccc(C(CO)CNC(=O)CF)c2c1 (centres unmarked) | Melatonin receptor type 1A (MTNR1A, Homo sapiens, UniProt P48039) | GTPγS binding, agonist, radiometric | cell membranes | EC50 | 79.4 nM
CC1(C)S[C@H]2CS[C@H](CS)N2[C@@H]1C(=O)O | blaNDM-1 | enzyme activity, inhibitor, absorbance | pH 7.5 | Ki | 18000 nM
COc1cc(CC(C)N)c(OC)cc1I (racemic) | HTR2C | ligand displacement, radioligand |  | Ki | 0.42 nM
CSC[C@@]12C[C@@H]1[C@@H](n1cnc3c(N[C@H](C(C)C)C4CC4)nc(Cl)nc31)[C@H](O)[C@@H]2O | HTR2C | ligand displacement, radioligand |  | Ki | 2570 nM
CCC1CCN(C(=O)[C@H](CCCNC(=N)N)NS(=O)(=O)c2cccc3c(N(C)C)cccc23)CC1 | Prothrombin (F2, Bos taurus, UniProt P00735) | binding, ITC |  | Kd | 22 nM
O=C(O)[C@H]1CS[C@@H]2CS[C@@H](CS)N12 | blaNDM-1 | enzyme activity, inhibitor, absorbance | pH 7.5 | Ki | 19000 nM
CCCCN1CCc2cc(OC)c(OC)cc2C1 | Tmem97 | ligand displacement, radioligand | cell membranes | Ki | 15 nM
CCN(CC)CCNC(=O)c1ccc(F)cc1 | Tmem97 | ligand displacement, radioligand | cell membranes | Ki | 120000 nM
COc1cc(CC(C)N)c(OC)cc1I (centres unmarked) | HTR2B | ligand displacement, radioligand |  | Ki | 1.2 nM
CC(C)[C@@H](Nc1nc(I)nc2c1ncn2[C@H]1[C@H](O)[C@H](O)[C@]2(CO)C[C@H]12)C1CC1 | HTR2C | ligand displacement, radioligand |  | Ki | 344 nM
COc1cc2c3c(c1OC)-c1ccccc1C[C@H]3N(C)CC2 | HTR2C | ligand displacement, radioligand | cell membranes | Ki | 22.2 nM
CC(C)C(Nc1nc(Cl)nc2c1ncn2[C@H]1[C@H](O)[C@H](O)[C@]2(CO)C[C@H]12)C(C)C | HTR2C | ligand displacement, radioligand |  | Ki | 1160 nM
CN(C)CCc1c[nH]c2ccc(Cn3cncn3)cc12 | HTR2B | calcium signal, agonist, fluorescence |  | EC50 | 14000 nM
COc1cc2c3c(c1OC)-c1ccccc1CC3NCC2 (centres unmarked) | HTR2C | ligand displacement, radioligand | cell membranes | Ki | 446 nM
CSc1nc(N[C@H](C(C)C)C2CC2)c2ncn([C@H]3[C@H](O)[C@H](O)[C@]4(CO)C[C@H]34)c2n1 | HTR2C | ligand displacement, radioligand |  | Ki | 432 nM
CCCN1CCc2cc(OC)cc3c2[C@H]1Cc1ccc(O)c(O)c1-3 | D(3) dopamine receptor (Drd3, Rattus norvegicus, UniProt P19020) | binding, radioligand | cell membranes | Kd | 2.02 nM
C[C@H](N)Cn1ncc2ccc3c(c21)CCCO3 | 5-hydroxytryptamine receptor 2A (Rattus norvegicus, UniProt P14842) | calcium signal, agonist, fluorescence |  | EC50 | 22.5 nM
